{"source": "paper PMC8828683", "about": "(Stem Cell Reports, 2022)", "key": {"[1]": {"tested_on": "SCUi24-diff (spontaneously differentiated SCUi24 iPSCs)", "test": "Cells with <2N DNA by FACS of permeabilized cells stained with PI", "assay_type": "cell-based, human", "conditions": "read-out: IC50 DNA (50% of cells with <2N DNA)", "how_it_was_run": "(§1)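 Cells were exposed to a range of test compound concentrations alongside vehicle (DMSO) controls. They were then permeabilized, stained with propidium iodide, and DNA content was read by flow cytometry. IC50 is the concentration at which 50% of cells hold <2N DNA, from 3 independent repetitions with SEM. Line averages and differentiated/pluripotent ratios are derived from these IC50s. NTERA-2 was also run as a time course at 5 μM, normalized to vehicle at each time point.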"}, "[2]": {"tested_on": "human pluripotent cells (ESCs, iPSCs, ECCs)", "test": "ATP loss, summary over pluripotent cell lines", "assay_type": "cell-based", "how_it_was_run": "(§2)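 Cellular ATP was measured with a CellTiter-Glo luminescence viability assay after exposure to a concentration range of test compound. IC50 is the average of three independent assays. Mean IC50s across differentiated or human pluripotent lines, and their ratio, are derived from the per-line values.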"}, "differentiated cells [3]": {"tested_on": "differentiated cells", "test": "ATP loss, summary over differentiated cell lines", "assay_type": "cell-based", "conditions": "read-out: IC50 ATP loss, on average", "how_it_was_run": "as §2"}, "human pluripotent cells": {"tested_on": "human pluripotent cells", "test": "DNA loss", "assay_type": "cell-based", "how_it_was_run": "as §1"}, "differentiated cells [4]": {"tested_on": "differentiated cells", "test": "DNA loss", "assay_type": "cell-based", "conditions": "read-out: IC50 DNA loss, on average; average over differentiated cells", "how_it_was_run": "as §1"}, "[5]": {"tested_on": "human pluripotent cells (ESC, iPSC, ECC lines)", "test": "PCD / live cell loss", "assay_type": "cell-based", "conditions": "ratio of average IC50", "how_it_was_run": "(§3)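 Cells were seeded so that vehicle wells stayed subconfluent, then treated with a range of test compound concentrations for 4 days. Without permeabilization, they were stained with annexin-V-FITC and propidium iodide and analysed by flow cytometry. Double-negative cells (Q3) were scored as live and Q1+Q2 as programmed death. Vehicle was set to 100% viable and 0% dead. Results are the mean of three independent assays with SEM; group averages and ratios are derived from the IC50s.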"}, "differentiated cells [6]": {"tested_on": "differentiated cells", "test": "PCD / live cell loss", "assay_type": "cell-based", "conditions": "read-out: IC50 initiation of PCD, on average; average over differentiated cells", "how_it_was_run": "as §3"}, "VeroE6 cells": {"tested_on": "VeroE6 cells", "test": "Inhibition of cell proliferation", "assay_type": "cell-based, monkey", "conditions": "read-out: IC50 inhibition of proliferation"}, "differentiated cells [7]": {"tested_on": "differentiated cells", "test": "Inhibition of cell proliferation", "assay_type": "cell-based", "conditions": "read-out: IC50 inhibition of proliferation; insensitive differentiated cells"}, "H108 fibroblasts": {"tested_on": "H108 fibroblasts", "test": "Immunoblotting of total cell extracts", "assay_type": "cell-based, human", "how_it_was_run": "(§4)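 Cells were cultured with 2.5 μM test compound for up to 96 h, and attached plus unattached cells were pooled. Whole-cell RIPA lysates were run on 4–12% Bis-Tris gels, transferred to nitrocellulose and blocked in 5% milk/TBS. Primary antibodies went on overnight at 4°C, followed by infrared secondary antibodies and imager quantitation. Each blot carried untreated U2OS as a shared standard, with Ponceau-S histones for normalization and lighter exposures for quantitation. Adriamycin for 24 h (NTERA-2 1 μM, H108 2 μM) served as a DNA-break control.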"}, "NTERA-2 ECCs": {"tested_on": "NTERA-2 ECCs", "test": "Immunoblotting of total cell extracts", "assay_type": "cell-based, human", "how_it_was_run": "as §4"}, "H1 ESCs": {"tested_on": "H1 ESCs", "test": "Immunoblotting of total cell extracts", "assay_type": "cell-based, human", "how_it_was_run": "as §4"}, "[8]": {"tested_on": "NTERA-2 teratocarcinoma xenografts", "test": "Teratocarcinoma xenograft, daily intraperitoneal injections", "assay_type": "in vivo, mice", "how_it_was_run": "(§5)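 Six-week-old female […] BALB/c nude mice were injected subcutaneously in the lower right flank with 200 μL of 50% Matrigel holding 2 million NTERA-2 or 5 million GCT27D.C1 cells (eight mice per model). Once tumors were palpable, mice received 40 mg/kg test compound i.p. daily (DMSO solution diluted in sunflower oil to 200 μL) or vehicle. Tumor volume was calculated as length × width² × 0.5 from calipers, TGI was calculated, and body weight was tracked. Tumors were harvested 15 days later.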"}, "[9]": {"tested_on": "GCT27D.C1 teratocarcinoma xenografts", "test": "Teratocarcinoma xenograft, daily intraperitoneal injections", "assay_type": "in vivo, mice", "how_it_was_run": "as §5"}, "Toxicity studies in mice": {"test": "Toxicity studies in mice", "assay_type": "in vivo, mouse", "conditions": "doses from 20 to 100 mg/kg body weight"}, "[10]": {"test": "Maximum solubility in DMSO", "assay_type": "physicochemical"}, "[11]": {"conditions": "H108, 2.5 μM WX8, normalized to histones"}, "[12]": {"conditions": "H108 fibroblasts, 2.5 μM WX8 or 2 μM Adriamycin 24 h"}, "[13]": {"conditions": "NTERA-2, 2.5 μM WX8, normalized to histones"}, "[14]": {"conditions": "H1, 2.5 μM WX8, normalized to histones"}}}
{"smiles": "C(=N\\Nc1nc(Nc2ccccc2)nc(N2CCOCC2)n1)/c1c[nH]c2ccccc12", "note": "[WX8]", "values": [{"measurement": "IC50", "setting": "[1]", "value": "> 10", "unit": "µM"}, {"measurement": "Difference in ATP loss, differentiated vs pluripotent cells", "setting": "[2]; ratio of average IC50", "value": 13, "unit": "fold"}, {"measurement": "IC50", "setting": "[2]; read-out: IC50 ATP loss, on average, average over human pluripotent cells", "value": 1.2, "unit": "µM"}, {"measurement": "IC50", "setting": "differentiated cells [3]", "value": 15.8, "unit": "µM"}, {"measurement": "Difference in DNA loss, differentiated vs pluripotent cells", "setting": "human pluripotent cells; ratio of average IC50", "value": 24, "unit": "fold"}, {"measurement": "IC50", "setting": "human pluripotent cells; read-out: IC50 DNA loss, on average, average over human pluripotent cells", "value": 2.8, "unit": "µM"}, {"measurement": "IC50", "setting": "differentiated cells [4]", "value": 67.5, "unit": "µM"}, {"measurement": "Difference in the initiation of PCD, differentiated vs pluripotent cells", "setting": "[5]", "value": 35, "unit": "fold"}, {"measurement": "IC50", "setting": "differentiated cells [6]", "value": 81.3, "unit": "µM"}, {"measurement": "IC50", "setting": "VeroE6 cells", "value": 0.45, "unit": "µM"}, {"measurement": "IC50", "setting": "differentiated cells [7]", "value": "> 100", "unit": "µM"}, {"measurement": "Accumulation of p62 protein", "setting": "H108 fibroblasts; [11]", "value": 13, "unit": "fold"}, {"measurement": "Accumulation of total LC3 protein", "setting": "H108 fibroblasts; [11]", "value": 10, "unit": "fold"}, {"measurement": "CASP3 cleavage", "setting": "H108 fibroblasts; [12]", "value": "Neither WX8 nor Adriamycin induced cleavage"}, {"measurement": "PARP cleavage", "setting": "H108 fibroblasts; [12]", "value": "Neither WX8 nor Adriamycin induced cleavage"}, {"measurement": "CASP3 cleavage", "setting": "NTERA-2 ECCs; NTERA-2, 2.5 μM WX8", "value": "< 2", "unit": "%"}, {"measurement": "PARP cleavage", "setting": "NTERA-2 ECCs; NTERA-2, 2.5 μM WX8", "value": 41, "unit": "%"}, {"measurement": "Accumulation of p62 protein", "setting": "NTERA-2 ECCs; [13]", "value": 9, "unit": "fold"}, {"measurement": "Accumulation of total LC3 protein", "setting": "NTERA-2 ECCs; [13]", "value": 4, "unit": "fold"}, {"measurement": "CASP12 cleavage", "setting": "NTERA-2 ECCs; NTERA-2, WX8", "value": "< 2", "unit": "%"}, {"measurement": "Cleaved CASP7", "setting": "NTERA-2 ECCs; NTERA-2, WX8", "value": "not detected"}, {"measurement": "CASP3 cleavage", "setting": "H1 ESCs; H1, 2.5 μM WX8", "value": "< 2", "unit": "%"}, {"measurement": "PARP cleavage", "setting": "H1 ESCs; H1, 2.5 μM WX8", "value": 20, "unit": "%"}, {"measurement": "Accumulation of p62 protein", "setting": "H1 ESCs; [14]", "value": "< 2", "unit": "fold"}, {"measurement": "Accumulation of total LC3 protein", "setting": "H1 ESCs; [14]", "value": 2, "unit": "fold"}, {"measurement": "CASP12 cleavage", "setting": "H1 ESCs; H1, WX8", "value": "< 2", "unit": "%"}, {"measurement": "Cleaved CASP7", "setting": "H1 ESCs; H1, WX8", "value": "not detected"}, {"measurement": "Tumor growth inhibition (TGI)", "setting": "[8]; NTERA-2 tumors, 40 mg WX8/kg daily i.p.", "value": 71, "unit": "%"}, {"measurement": "Mouse body weights", "setting": "[8]; NTERA-2 xenograft mice, 40 mg WX8/kg daily i.p.", "value": "maintained"}, {"measurement": "Effect on teratocarcinoma xenografts", "setting": "[8]; NTERA-2 xenografts, intraperitoneal injections of WX8", "value": "Eliminated stem cells and inhibited tumor growth"}, {"measurement": "Tumor growth inhibition (TGI)", "setting": "[9]; GCT27D.C1 tumors, 40 mg WX8/kg daily i.p.", "value": 78, "unit": "%"}, {"measurement": "OCT4-, SOX2- and Ki67-stained cells in tumor slices", "setting": "[9]; GCT27D.C1 tumors, 40 mg WX8/kg daily i.p., immunohistochemistry", "value": "selectively eliminated cells expressing OCT4 or SOX2 protein with no detectable effect on proliferating cells"}, {"measurement": "Mouse body weights", "setting": "[9]; GCT27D.C1 xenograft mice, 40 mg WX8/kg daily i.p.", "value": "maintained"}, {"measurement": "Effect on teratocarcinoma xenografts", "setting": "[9]; GCT27D.C1 xenografts, intraperitoneal injections of WX8", "value": "Eliminated stem cells and inhibited tumor growth"}, {"measurement": "Maximum dose at which no indication of mouse impairment was observed", "setting": "Toxicity studies in mice", "value": 40, "unit": "mg/kg"}, {"measurement": "Maximum solubility", "setting": "[10]", "value": "about 30 mg WX8/350μL DMSO"}]}
